XBP1 UPR activ: activators of adaptive arm of unfolded protein response (XBP1) | CHO-XBP1 luciferase reporter, IRE1-XBP1 UPR activation, luminescence; percent of tunicamycin response, DMSO as zero | activation, % at 20 µM | hit rate 0.33% among 330,000;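 active means versus positive control, 20 µM dose yields 30% or more activation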;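 further: 100% = tunicamycin at 10 µg/mL and 0% = DMSO only wells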
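Material – CHO cell line with stable XBP1 luciferase reporter · Buffer or medium – F12 plus 10% FBS · Compound – single point, 20 µM final compound, 1% DMSO · Schedule – 16-18 h cell attachment at 37 °C, then 6 h compound exposure · Signal – Steady-Glo luminescence read · Benchmarks – high control tunicamycin 10 µg/mL final, low control DMSO vehicle only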
CHOP inh: blocks CHOP induction under ER stress | CHO-K1 CHOP-promoter luciferase, tunicamycin-induced, 15-18 h | inhibition, % at 10 µM | hit rate 3.8% among 220,000;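 active means compounds that reduced the stress-induced luciferase reporter signal by more than about 70% of percent inhibition, limit read from the data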;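 further: 0% = tunicamycin plus vehicle and 100% = wells without tunicamycin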
B2AR ag: human beta-2 adrenergic receptor agonism by FAP; P07550; Am2.2-beta2AR cells, FAP receptor internalization, flow cytometry; response, % (concentration not given with the values); hit rate 0.43% among 340,000; AID 504454;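 active means response above a set limit, near 3 SD of response in nonfluorescent compounds, cut at about 42% in these data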
Dynein cargo inh: dynein cargo transport inhibition; 3617.4 mouse cells, GR-EGFP nuclear translocation imaging; test concentration mostly 20 µM; stimulated with dexamethasone, 1 µM; active compounds read low; z-score, hits read low; hit rate 0.47% among 220,000; AID 1381;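 active means plate z-score of nuclear minus cytoplasmic receptor signal below a set negative limit, without overly bright fluorescence or cell loss, cut at about -3.5 in these data, passing the limit was not always enough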;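 further: z-score of nuclear minus cytoplasmic ring GR-EGFP intensity difference per well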
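Buffer or medium: Induction medium lacking tetracycline, stripped serum | Also added: Dexamethasone agonist, 1.0 µM final, for 30 min | Timing: 48 h induction, 1 h compound, 30 min dex at 37 °C | Detection: Formaldehyde fixation, Hoechst nuclear stain, 10x automated fluorescence imaging | Measure: Nuclear versus cytoplasmic GR-EGFP signal, averaged per well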
pCIP destab: p/CIP protein destabilization; Q05BA5; F442A p/CIP-EGFP cells, EGFP fluorescence, 16 h; decrease of EGFP signal, % at 10 µM; hit rate 0.01% among 290,000; AID 1984;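 active means EGFP signal decrease of at least 30% at 10 µM or well 3 SD below plate mean, unless failing retest; inactive means the rest, including hits failing retest or dose response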
CHOP UPR activ: apoptotic UPR (CHOP) activation; CHO-CHOP luciferase reporter, luminescence; percent of tunicamycin response over DMSO baseline; activation, % at 10 µM; hit rate 0.34% among 330,000;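 active means at 10 µM dose, activation of 40% or more, normalized to positive control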;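 further: 100% = tunicamycin at 10 µg/mL and 0% = DMSO alone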
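Dosing – one dose, 10 µM in 0.5% DMSO · System – CHO-CHOP cells, stable luciferase reporter of PERK-eIF2a-CHOP signalling · Input – 500 cells/well · Control set – tunicamycin 10 µg/mL final as positive, DMSO-only wells as negative · Timing – 6 h compound treatment, 37 °C · Measure – % activation vs tunicamycin · Technique – luminescence read with Steady-Glo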
* hit, by the source's call; x = not tested or not shown. This is one part of a sample in which hits are shown more often than they occur.

SMILES	XBP1 UPR activ	CHOP inh	B2AR ag	Dynein cargo inh	pCIP destab	CHOP UPR activ
CN(C)c1ccc(/C=C/c2c([N+](=O)[O-])c(=O)n(C)c(=O)n2C)cc1	-3.4	x	1.6	x	-6.1	1.4
N#Cc1c(Nc2ccccc2)[n+]([O-])c2ccc(Cl)cc2[n+]1[O-]	x	x	4.1	x	x	x
S=c1[nH]ncn1/N=C/c1ccccn1	-1.4	10.6	2.1	0.263	-1.8	-2.3
CN(CCOc1ccccc1Cl)Cc1ccccc1	-0.6	x	5.5	x	-3.8	1.2
CCOC(=O)C1=C(NC(=S)NC(=O)c2ccccc2)c2ccccc2CC1C(C)C (stereo unspecified)	-2.0	89.1*	3.4	0.166	3.0	0.1
CSCCC(NS(=O)(=O)c1ccc(C)cc1)C(=O)N1CCCCCCC1 (stereo unspecified)	-2.0	x	-3.9	x	x	-0.2
COc1ccc(/C=N/n2cc(-c3ccc(OC)cc3)nc2N)cc1	-1.7	70.4*	-1.0	-0.836	-7.2	5.8
CCC(=O)NCc1cc(-c2nn(C)c(=O)c3ccccc23)ccc1C	1.6	6.1	9.2	-0.962	-2.2	1.3
CC(C)(C)c1ccc(OCCNC(=O)c2ncn[nH]2)cc1	1.9	0.3	1.9	0.268	2.0	3.1
Cc1cc(C)cc(C(=O)OCC(=O)NC(=O)NC2CCCC2)c1	-2.2	x	-11.0	x	x	-0.7
CCC(=O)OCCNc1cc(Sc2nc3ccccc3s2)c2nonc2c1[N+](=O)[O-]	-7.4	112.5*	-203.0	-1.96	-3.9	-9.2
CCOC(=O)Cc1csc(NC(=O)Nc2ccc(C)cc2)n1	0.2	-13.1	2.5	0.0843	-3.5	1.9
O=[N+]([O-])c1ccc(N/N=C/c2sc(N3CCOCC3)nc2-c2ccccc2)c(S(=O)(=O)Nc2ccc(Cl)cc2)c1	x	86.1*	-639.3	-4.99	-361.5	x
COC(=O)c1sccc1NC(=O)c1ccc(Br)o1	-1.8	87.7*	-5.4	0.593	-11.9	-4.7
CCCCCCCC/C=C\CCCCCCCC(=O)NCCc1ccc(O)c(O)c1	16.7	-10.6	34.4	x	x	148.3*
CCOC(=O)N1CC=C2C(C#N)=C(N)C(C#N)(C#N)[C@H](c3ccccc3OCC)[C@H]2C1	-0.4	74.0*	13.0	-0.837	-14.9	7.1
O=C(Cn1cnc2ccccc21)N/N=C/C(Br)=C/c1ccccc1	-0.6	15.1	1.1	-0.559	6.5	-1.5
COCCc1nc2ccc(C(=O)N(C)Cc3cccc(-n4nc(C)cc4C)c3)cc2o1	-3.9	x	-13.8	x	0.2	0.3
Cc1ccc(-n2c(SCC(=O)c3c(N)n(C)c(=O)n(C)c3=O)nc3sc4c(c3c2=O)CCCC4)c(C)c1	2.5	73.2*	-17.0	2.99	-8.5	6.5
O=c1ccc(/C=C/c2ccccc2)nn1Cc1ccccc1Cl	0.2	69.2	26.5	-0.35	-1.8	-4.4
O=C(CN(c1ccc(Cl)cc1)S(=O)(=O)c1ccccc1)N1CCN(c2ccccc2)CC1	-3.7	73.2*	0.2	0.267	-9.1	-1.9
Cn1c(NCc2ccco2)nc2c1c(=O)n(Cc1ccc(Br)cc1)c(=O)n2C	-7.6	89.0*	-2.8	3.03	0.6	-1.0
COc1cc(C(=O)N[C@H](C(=O)NC(C)C23CC4CC(CC(C4)C2)C3)C(C)C)cc(OC)c1OC (stereo partly specified)	-3.8	74.8*	-3.2	-0.111	1.9	0.3
CC(C)CN(C(=O)CCCOc1ccc(Cl)cc1Cl)c1c(N)n(Cc2ccccc2)c(=O)[nH]c1=O	-0.8	x	-1.0	x	x	1.0
CCCCCCN1CC(C(=O)OCC)C(=O)C1=O (stereo unspecified)	-1.4	-1.2	6.6	-0.0802	-2.3	-0.9
SMILES	XBP1 UPR activ	CHOP inh	B2AR ag	Dynein cargo inh	pCIP destab	CHOP UPR activ
COc1ccccc1N1CCN(CCN(C(=O)c2ccc(I)cc2)c2ccccn2)CC1	x	12.0	x	x	x	x
Cc1ccc(Oc2nccc(-c3ccc(Cl)cc3)n2)cc1	0.4	78.3*	1.6	1.84	-2.8	3.4
CN(C)c1ccc(-n2cccc2/C=C/[N+](=O)[O-])cc1	1.1	92.0*	26.6	-1.82	9.6	17.3
CC1(C)CC(=O)C(C2=NC3(CCCCC3)Cc3ccccc32)=C(O)C1	-1.9	-17.2	0.9	1.49	-24.1	-0.9
CCCCNC(=O)Oc1c(Br)cc2sc(=O)oc2c1Br	-1.3	102.7*	x	-0.432	-2.2	-1.6
CSc1ccc(CNc2ccc(C)c(C)c2)cc1	1.0	91.6*	19.8	-1.16	-11.1	1.5
COc1cc2c(cc1NC(=O)Nc1cccc(C)c1)oc1ccccc12	-0.6	89.5*	4.3	-0.149	0.3	-0.1
CC(Oc1ccccc1F)C(=O)Nc1ccc2ccccc2c1 (stereo unspecified)	1.6	88.0*	0.1	0.0952	-7.4	0.6
OCCN(Cc1ccccc1)Cc1cccc(C(F)(F)F)c1	2.9	46.5	-5.0	-0.0797	-9.4	-0.3
NC(C(=O)N[C@@H]1C(=O)N2C(C(=O)O)=C(Cl)CS[C@H]12)c1ccccc1 (stereo partly specified)	x	-19.5	x	x	x	x
COc1cc(CNCc2ccncc2)cc(Br)c1OCc1ccccc1F	-4.4	36.0	3.8	0.487	5.0	-1.4
NC(=O)c1ccc(C(F)(F)F)n(Cc2cccc(Cl)c2)c1=O	1.4	72.2*	-3.3	1.32	-1.7	-0.5
Oc1ccccc1CN(Cc1ccco1)CC(O)COCc1ccc(Cl)cc1 (stereo unspecified)	-3.0	83.5*	-2.6	0.826	1.7	-1.7
CCC(NC(=O)c1cc(COc2cc(C)c(Cl)c(C)c2)on1)c1ccncc1 (stereo unspecified)	-9.8	x	-2.1	x	-8.6	4.1
COc1cccc(CC(=O)OCC(=O)N(C)CC(=O)Nc2ccc(F)cc2)c1	-0.7	x	1.1	x	x	-0.7
O=c1cc(N2CCN(c3ccccc3)CC2)[nH]c(=O)n1Cc1ccc(F)cc1	-3.3	37.9	-5.0	2.53	-14.0	1.1
Cc1cc(C(=O)Nc2cccc(C(=O)O)c2)c(C)o1	-1.7	15.1	4.5	1.25	-6.0	-0.1
CC(C1CC1)N(Cc1ccccc1)C(=S)Nc1cccc(C(F)(F)F)c1 (stereo unspecified)	2.6	75.2*	5.4	0.526	-5.3	3.4
CC(NC(=O)COc1ccccc1-c1ccccc1)c1ccccc1 (stereo unspecified)	-1.2	77.4*	10.8	0.238	1.3	-1.5
COc1ccc(CCNC(=O)Cc2ccc(OC)c(OC)c2)cc1OC	1.0	12.6	5.3	-0.142	0.4	9.6
CCn1c(SCC(=O)Nc2nc3ccc(OC)cc3s2)nc2c1c(=O)n(C)c(=O)n2C	6.9	83.8*	14.5	-0.413	-3.8	1.9
